Results published in the EternaBench riboswitch data.

System: MS2 coat protein
Test: apparent Kd, MS2 coat protein; higher = weaker binding; RNA-MaP array; theophylline 2 mM where present
Summary of the method: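 Two titrations, one without ligand and one with constant ligand, were run with SNAP-549-labelled MS2 coat protein from 0.7 or 1.5 nM, doubling to 3 µM. The targets were designs transcribed by stalled E. coli RNA polymerase on Illumina sequencing-chip clusters, in 100 mM Tris-HCl pH 7.5, 80 mM KCl, 4 mM MgCl2, BSA, DTT, yeast tRNA and Tween-20. The apparent Kd is the median of filtered per-cluster binding-curve fits, with green signal normalised to red-channel RNA signal and control-cluster median Fmax.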

[1] = designed as: OFF switch for theophylline, no ligand
[2] = ligand present: theophylline, designed as: OFF switch for theophylline
[3] = designed as: ON switch for theophylline, no ligand
[4] = ligand present: theophylline, designed as: ON switch for theophylline

Row | Sequence | apparent Kd [1] [nM] | apparent Kd [2] [nM] | apparent Kd [3] [nM] | apparent Kd [4] [nM]
1 | AAACGUUGCUGCGAUACCAGACAUGAGGAUCACCCAUGUACCAAGGUAAGAAAAUAACAUGUCCCUUGGCAGCGCAGCAACGAAA | 15.4 | 412 |  | 
2 | AACAUGAGGAUCACCCAUGUGUCCCUUGAUACCAGUCCCAUGUGAGACCCUUGGCAGCAAACAUGAGGAUCACCCAUGUCCCAUG |  |  | 102 | 142
3 | AAGACAUGAGGAUCACCCAUGUGGAGGGAUACCAGCCUGUGUGUGGGCCCUUGGCAGCUUAAAUUUAAUUUAAUUAAAUAAAUUU |  |  | 34.7 | 36.1
4 | AAGCUGACAAGAAGGUGUUCCUAAGCUGAUACCAGCCUGGAAACAGGCCCUUGGCAGCAGCACAUGAGGAUCACCCAUGUAAUAA | 118 | 79.2 |  | 
5 | AAUAACAUGAGGAUCACCCAUGUAAAAGAUACCAGAUGCAUGAUGAUCCCUUGGCAGCUUAAACGCGAUUGAUUACAAUCGCGAA |  |  | 34.4 | 91.8
6 | ACAUGAGGAUCACCCAUGUUCCUCAUUGAUACCAGUGAAUUUAGACGCCCUUGGCAGCGAGUUUUUUUAUAAGAAGUUUUUUUUU | 660 | 1310 |  | 
7 | ACCUACACGGAGACGUGUAGGAGUAAUGAUACCAGCAUGGAGACAUGCCCUUGGCAGCGUUACAUGAGGAUCACCCAUGUGGUGC | 21.1 | 483 |  | 
8 | ACGAACGAUAGUGAUACCAGACGUACAUGAGGAUCACCCAUGUUAUACACAUGGUUUAUUGUCCCUUGGCAGCACGUUAAGUUCG | 274 | 295 |  | 
9 | ACUAGCGCACAUGAUACCAGCGACAUGAGGAUCACCCAUGUACGGCGUGUAUCGAAAGGUUGCCCUUGGCAGCAUGAUAGCGCUG | 13.9 | 255 |  | 
10 | ACUCGGUAUGUCUAAUACCGAGAGUAUGAUACCAGUAUGGUGACAUACCCUUGGCAGCAUGGGACAUGAGGAUCACCCAUGUGUU |  |  | 538 | 505
11 | ACUCGGUGUUUGUUGCUCCGAGUGUAUGAUACCAGUUAGUUUUAUGGCCCUUGGCAGCAUAGGACAUGAGGAUCACCCAUGUGUU |  |  | 32.6 | 45.7
12 | AGACAUGAGGAUCACCCAUGUAGCAUGGAUACCAGAUCCAGAUUUAUCCCUUGGCAGCUGUGGUAAAGUGAUGGAUUGCUCCUAG | 44.3 | 55.5 |  | 
13 | AGACAUGAGGAUCACCCAUGUAGUAUGGAUACCAGAUCCAGAUUUAUCCCUUGGCAGCUGUGGUACAGCGUUGCAUCGCUCCUAG | 32.3 | 34.5 |  | 
14 | AGAUCUUUCGAAAGAAGGAUCUUGGCUGAUACCAGAGACGAAAGUCUCCCUUGGCAGCAGUGCCAACAUGAGGAUCACCCAUGUA |  |  | 45.8 | 24.1
15 | AGCAUGUUAUCAGAUACCAGACAUCUUUUAAAACAUAUUACAUGAGGAUCACCCAUGUUGGUCCCUUGGCAGCUGAAAUAUUUCA |  |  | 272 | 39.8
16 | AGCCUCAUACAUGAGGAUCACCCAUGUGAUACCAGUCAGGAAACUGACCCUUGGCAGCGCAUGAGGAUCACCCAUGUGCGAGGCA | 43.5 | 192 |  | 
17 | AGCGUAUAGACGGAUACCAGCGCCAAUUAACAUGAGGAUCACCCAUGUAGUGUGGGUGGACGCCCUUGGCAGCCGAGUAUAGGUA | 97.8 | 284 |  | 
18 | AGCUCAGAGAGUGAUACCAGACUACAUGAGGAUCACCCAUGUUACUUUUAAAUAUCAUGAGUCCCUUGGCAGCACAAGAAGAGCA | 81 | 168 |  | 
19 | AGGAAACAACAUGAGGAUCACCCAUGUGAUACCAGUAUCAAAAGAUACCCUUGGCAGCACACAUGACAUGAGGAUCACCCAUGUA |  |  | 41.4 | 84.4
20 | AUAACAUGAGGAUCACCCAUGUAAGCAGAUACCAGCUAGGAAACUAGCCCUUGGCAGCUGCAAGGUGAUCCUAAUGCAGCUGCAA | 154 | 119 |  | 
21 | AUAACAUGAGGAUCACCCAUGUAAGGUGAUACCAGACGAAGUAAAGUCCCUUGGCAGCACAAGCAUAGUUGCGAAUAUUGAUAGA |  |  | 469 | 63.1
22 | AUAACAUGAGGAUCACCCAUGUAAGGUGAUACCAGACGAAGUAAAGUCCCUUGGCAGCACAAGUAAAGUUACGAAUAUUGAUAGA |  |  | 430 | 47.3
23 | AUAAGUAAUGUUUCGUGUUUUAUUACAGAUACCAGACUAUACGUUGUCCCUUGGCAGCUGGAUUACAUGAGGAUCACCCAUGUUG | 19.5 | 35.1 |  | 
24 | AUCCUCUAGAAUGAUACCAGACCAAACAUGAGGAUCACCCAUGUAUCAGGCAAUUGUUACGUCCCUUGGCAGCAUGUAUGCCGAC |  |  | 27.7 | 28.1
25 | AUCUCAUAGAGUGAUACCAGACUACAUGAGGAUCACCCAUGUUAGAUUUAAAUAUCAUUUGUCCCUUGGCAGCACAUUAAGUACA |  |  | 12.9 | 11.5
